Here are results for four compounds from ChEMBL document CHEMBL1275417, “Biological activities of novel gyrase inhibitors of the aminocoumarin class” (Antimicrob Agents Chemother, 2008).

As a reminder, the MIC is the lowest concentration that inhibits growth of the organism. A lower MIC goes with a more susceptible organism. Broadly, the IC50 is the concentration that gives 50% inhibition.

The subject of assay [1] is Pseudomonas aeruginosa. Put plainly: Antibacterial activity against Pseudomonas aeruginosa K799/WT by broth microdilution method. It is filed as functional.
Assay [2] has as its system Escherichia coli. The assay is described as follows: Antibacterial activity against Escherichia coli DC2 by broth microdilution method. It is filed as functional. In general terms: Broth dilution looks for growth in wells or tubes with falling amounts of substance.
In assay [3] the target is DNA gyrase subunit A (Escherichia coli K-12) (UniProt P0AES4). The assay is described as follows: Inhibition of Escherichia coli K-12 DNA gyrase A expressed in Escherichia coli DC2 assessed as compound concentration required for => 4-fold induction of luxCDABE operon by reported gene assay. The gist of the method:
(§1)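 E. coli DC2 carrying a gyrA or sulA promoter–luxCDABE (Photorhabdus) fusion plasmid. Grown overnight at 37°C in LB with 2 μg/ml tetracycline, then diluted 1:100 in LB without tetracycline and precultured 1.5 h at 37°C. Compounds were added from DMSO stocks to 1% final DMSO and incubated 5 h at 37°C. Bioluminescence was divided by A595, and induction factor is the treated/untreated ratio. The value is the lowest test concentration giving ≥4-fold induction.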

The test system of assay [4] is Pseudomonas aeruginosa. The assay is described as follows: Antibacterial activity against Pseudomonas aeruginosa K799/61 by broth microdilution method. Type of assay: functional.
Assay [5] has as its system Escherichia coli. The assay is described as follows: Antibacterial activity against Escherichia coli ATCC 25922 by broth microdilution method. It is filed as functional.
Assay [6] has as its system Escherichia coli. The assay is described as follows: Antibacterial activity against Escherichia coli UB1005 by broth microdilution method. Type of assay: functional.
Another assay relates to Enterococcus faecalis. The assay is described as follows: Antibacterial activity against Enterococcus faecalis ATCC 29212 by broth microdilution method. Type of assay: functional.
Assay [7] deals with T1, Cell division inhibitor SulA (Escherichia coli K-12) (UniProt P0AFZ5).
T1 sequence (whole entry): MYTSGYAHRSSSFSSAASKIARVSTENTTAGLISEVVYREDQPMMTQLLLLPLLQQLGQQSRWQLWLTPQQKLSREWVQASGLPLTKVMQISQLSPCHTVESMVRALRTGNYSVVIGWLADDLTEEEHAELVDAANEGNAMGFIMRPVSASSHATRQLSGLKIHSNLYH
The assay is described as follows: Inhibition of Escherichia coli K-12 DNA sulA expressed in Escherichia coli DC2 assessed as compound concentration required for => 4-fold induction of luxCDABE operon by reported gene assay. The gist of the method:
as §1

Another assay addresses DNA gyrase subunit B (Escherichia coli, UniProt P0AES6). Put plainly: Inhibition of Escherichia coli JM109 DNA gyrase subunit B assessed as ATP hydrolysis by ATPase assay.
Assay [8] has as its system Staphylococcus aureus. The assay is described as follows: Antibacterial activity against Staphylococcus aureus 80CR5 by broth microdilution method. Type of assay: functional.
Assay [9] concerns Streptococcus pneumoniae. Put plainly: Antibacterial activity against Streptococcus pneumoniae ATCC 49619 by broth microdilution method. It is filed as functional.
Assay [10] deals with Staphylococcus aureus. The assay is described as follows: Antibacterial activity against Staphylococcus aureus ATCC 29213 by broth microdilution method. It is filed as functional.
Assay [11] relates to Pseudomonas aeruginosa. Put plainly: Antibacterial activity against Pseudomonas aeruginosa ATCC 27853 by broth microdilution method. It is filed as functional.
Assay [12] relates to Streptococcus pneumoniae. The assay is described as follows: Antibacterial activity against Streptococcus pneumoniae TUPELO by broth microdilution method. Type of assay: functional.
The target of assay [13] is DNA gyrase (Escherichia coli). The assay is described as follows: Inhibition of Escherichia coli JM109 DNA gyrase assessed as DNA triple helix formation by supercoiling assay.
For assay [14], the system named is Staphylococcus aureus. The assay is described as follows: Antibacterial activity against Staphylococcus aureus ATCC 43300 by broth microdilution method. It is filed as functional.
A further assay relates to Enterococcus faecium. Put plainly: Antibacterial activity against Enterococcus faecium ATCC 19434 by broth microdilution method. Type of assay: functional.
The subject of assay [15] is Streptococcus pneumoniae. The assay is described as follows: Antibacterial activity against Streptococcus pneumoniae SL336-T by broth microdilution method. Type of assay: functional.
The subject of another assay is Klebsiella pneumoniae. Put plainly: Antibacterial activity against Klebsiella pneumoniae ATCC 27736 by broth microdilution method. Type of assay: functional.

SMILES strings stand for the structures. Converted amounts (≈) assume the structure as drawn. Some results are limits rather than exact numbers.

Sequence of DNA gyrase subunit A (Escherichia coli K-12) (P0AES4 whole entry, the tested form may be a part): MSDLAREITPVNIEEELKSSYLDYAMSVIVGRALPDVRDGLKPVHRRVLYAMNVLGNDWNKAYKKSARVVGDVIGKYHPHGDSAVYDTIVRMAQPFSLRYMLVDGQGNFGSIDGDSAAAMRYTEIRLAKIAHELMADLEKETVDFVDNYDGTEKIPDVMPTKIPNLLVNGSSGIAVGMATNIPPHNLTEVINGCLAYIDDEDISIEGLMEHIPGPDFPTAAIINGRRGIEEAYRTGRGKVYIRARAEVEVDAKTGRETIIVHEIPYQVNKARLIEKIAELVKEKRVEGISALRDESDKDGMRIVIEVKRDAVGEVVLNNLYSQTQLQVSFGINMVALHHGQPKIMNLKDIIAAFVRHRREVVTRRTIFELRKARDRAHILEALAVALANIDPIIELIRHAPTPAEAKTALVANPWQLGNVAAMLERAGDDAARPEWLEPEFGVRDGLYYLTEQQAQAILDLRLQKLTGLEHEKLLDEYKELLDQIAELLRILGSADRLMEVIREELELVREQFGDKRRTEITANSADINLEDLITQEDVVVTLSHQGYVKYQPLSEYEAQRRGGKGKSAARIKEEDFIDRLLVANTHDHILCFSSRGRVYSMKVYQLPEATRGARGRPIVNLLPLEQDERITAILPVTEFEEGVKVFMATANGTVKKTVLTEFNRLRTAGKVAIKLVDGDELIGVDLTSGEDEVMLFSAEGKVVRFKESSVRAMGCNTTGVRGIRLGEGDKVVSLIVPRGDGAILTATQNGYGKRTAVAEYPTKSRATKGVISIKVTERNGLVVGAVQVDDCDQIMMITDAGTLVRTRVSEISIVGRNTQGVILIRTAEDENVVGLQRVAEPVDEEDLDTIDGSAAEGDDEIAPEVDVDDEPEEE

On to `C=CCc1cc(C(=O)Nc2c(O)c3ccc(O[C@@H]4OC(C)(C)[C@H](OC)[C@@H](OC(=O)c5ccc(C)[nH]5)[C@H]4O)c(C)c3oc2=O)ccc1O`, for which the MIC was > 32 µg/mL in the assay on Pseudomonas aeruginosa [1]; 8 µg/mL (≈ 12.3 µM) against Escherichia coli [2]; 0.5 µg/mL (≈ 0.771 µM) against Pseudomonas aeruginosa [4]; > 32 µg/mL in the assay with Escherichia coli [5]; > 32 µg/mL in the assay with Escherichia coli [6]; 8 µg/mL (≈ 12.3 µM) in the assay on Enterococcus faecalis. For the same compound, the MIC with Staphylococcus aureus [8] is 16 µg/mL (≈ 24.7 µM); with Streptococcus pneumoniae [9] it was 1 µg/mL (≈ 1.54 µM); with Staphylococcus aureus [10] it was ≤ 0.06 µg/mL; with Pseudomonas aeruginosa [11], > 32 µg/mL; with Streptococcus pneumoniae [12] it was 2 µg/mL (≈ 3.08 µM); in the assay with Staphylococcus aureus [14], ≤ 0.06 µg/mL. Moreover, the MIC is > 32 µg/mL with Enterococcus faecium, 2 µg/mL (≈ 3.08 µM) with Streptococcus pneumoniae [15] and > 32 µg/mL against Klebsiella pneumoniae. Besides, the Activity in assay [3] was found to be 1.6 µM; in assay [7], 3.1 µM. Also, the values for the IC50 (on DNA gyrase subunit B; in assay [13]) were 116 nM and 34 nM, respectively.

Take `COc1cc(C(=O)Nc2c(O)c3ccc(O[C@@H]4OC(C)(C)[C@H](OC)[C@@H](OC(=O)c5ccc(C)[nH]5)[C@H]4O)c(Cl)c3oc2=O)ccc1O`: the MIC was > 32 µg/mL with Pseudomonas aeruginosa [1]; 32 µg/mL (≈ 48.6 µM) with Escherichia coli [2]; 1 µg/mL (≈ 1.52 µM) in the assay on Pseudomonas aeruginosa [4]; > 32 µg/mL against Escherichia coli [5]; > 32 µg/mL with Escherichia coli [6]; 16 µg/mL (≈ 24.3 µM) against Enterococcus faecalis. In addition, the MIC was 32 µg/mL (≈ 48.6 µM) against Staphylococcus aureus [8]; 2 µg/mL (≈ 3.03 µM) against Streptococcus pneumoniae [9]; 1 µg/mL (≈ 1.52 µM) in the assay with Staphylococcus aureus [10]; > 32 µg/mL with Pseudomonas aeruginosa [11]; 8 µg/mL (≈ 12.1 µM) in the assay with Streptococcus pneumoniae [12]; 1 µg/mL (≈ 1.52 µM) against Staphylococcus aureus [14]. For the same compound, the minimum inhibitory concentration (MIC) against Enterococcus faecium was > 32 µg/mL; in the assay on Streptococcus pneumoniae [15], 4 µg/mL (≈ 6.07 µM); in the assay on Klebsiella pneumoniae, > 32 µg/mL. Moreover, the Activity in assay [3] came out at 25 µM; in assay [7] it was 6.3 µM. Also, the IC50 on DNA gyrase subunit B came out at 122 nM; in [13] it was 22 nM.

As to `CO[C@@H]1[C@@H](OC(=O)c2ccc(C)[nH]2)[C@@H](O)[C@H](Oc2ccc3c(O)c(NC(=O)c4ccc(SC)cc4)c(=O)oc3c2Cl)OC1(C)C`, the MIC against Pseudomonas aeruginosa [1] was > 32 µg/mL; with Escherichia coli [2], 8 µg/mL (≈ 12.1 µM); in the assay on Pseudomonas aeruginosa [4], 2 µg/mL (≈ 3.03 µM); against Escherichia coli [5], > 32 µg/mL; with Escherichia coli [6], > 32 µg/mL; against Enterococcus faecalis, 32 µg/mL (≈ 48.6 µM). Moreover, the MIC against Staphylococcus aureus [8] is 32 µg/mL (≈ 48.6 µM); with Streptococcus pneumoniae [9] it was 2 µg/mL (≈ 3.03 µM); against Staphylococcus aureus [10] it was 0.125 µg/mL (≈ 0.19 µM); in the assay with Pseudomonas aeruginosa [11] it was > 32 µg/mL; in the assay on Streptococcus pneumoniae [12], 16 µg/mL (≈ 24.3 µM); in the assay on Staphylococcus aureus [14], 0.25 µg/mL (≈ 0.379 µM). Further, the MIC in the assay with Enterococcus faecium was > 32 µg/mL; against Streptococcus pneumoniae [15] it was 4 µg/mL (≈ 6.07 µM); with Klebsiella pneumoniae, > 32 µg/mL. The results for the Activity in [3] and in [7] were 3.1 µM and 12.5 µM, respectively. For the same compound, the IC50 on DNA gyrase subunit B was 84 nM; in assay [13] it was 20 nM.

For the compound `CCCc1cc(C(=O)Nc2c(O)c3ccc(O[C@@H]4OC(C)(C)[C@H](OC)[C@@H](OC(=O)c5ccc(C)[nH]5)[C@H]4O)c(C)c3oc2=O)ccc1O`, the MIC in the assay with Pseudomonas aeruginosa [1] is > 32 µg/mL; against Escherichia coli [2] it was 8 µg/mL (≈ 12.3 µM); in the assay on Pseudomonas aeruginosa [4], 0.5 µg/mL (≈ 0.768 µM); in the assay on Escherichia coli [5] it was > 32 µg/mL; against Escherichia coli [6] it was > 32 µg/mL; in the assay on Enterococcus faecalis, 16 µg/mL (≈ 24.6 µM). For the same compound, the MIC with Staphylococcus aureus [8] was 32 µg/mL (≈ 49.2 µM); against Streptococcus pneumoniae [9], 2 µg/mL (≈ 3.07 µM); with Staphylococcus aureus [10], ≤ 0.06 µg/mL; against Pseudomonas aeruginosa [11] it was > 32 µg/mL; in the assay on Streptococcus pneumoniae [12] it was 4 µg/mL (≈ 6.15 µM); against Staphylococcus aureus [14], ≤ 0.06 µg/mL. The figures for the minimum inhibitory concentration (MIC) with Enterococcus faecium, in the assay on Streptococcus pneumoniae [15] and with Klebsiella pneumoniae were > 32 µg/mL, 2 µg/mL (≈ 3.07 µM) and > 32 µg/mL, respectively. The Activity in assay [3] came out at 3.1 µM; in assay [7], 1.6 µM. The values for the IC50 (on DNA gyrase subunit B; in [13]) were 84 nM and 19 nM, respectively.
